Data set [1] is described as follows: Neurotoxicity against human SH-SY5Y cells assessed as cell viability at 5 uM after 24 hrs by MTT assay relative to control. The note with it: read-out: Activity. The format is toxicity, cell-based. Summed up: (§1)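 Cytotoxicity assay: SH-SY5Y cells were incubated with compound at 1, 2.5, 5 or 10 μM for 24 h. Viability was determined by MTT and expressed as percent of control, mean ± SD of 3 independent experiments.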

In data set [2] the test system is SH-SY5Y. The data set can be described thus: Neuroprotective activity against okadaic acid-induced cell death in human SH-SY5Y cells assessed as cell viability at 1 uM after 24 hrs by MTT assay (reference value: 53.1%). The settings on record: read-out: Activity. In kind it is functional.
Data set [3] addresses Amyloid-beta precursor protein (Homo sapiens) (UniProt P05067). The data set can be described thus: Inhibition of self-induced human amyloid beta (1 to 42) aggregation at 25 uM after 24 hrs by thioflavin-T based fluorescence assay relative to control. Summed up: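 Thioflavin T fluorescence assay of self-induced Aβ1-42 aggregation, with test compound present at 25 μM and resveratrol as the positive control. Inhibition is given in percent as mean ± SD of at least three independent experiments.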

Another data set concerns the target Acetylcholinesterase (Electrophorus electricus, UniProt O42275). The data set can be described thus: Inhibition of electric eel AChE using acetylthiocholine iodide as substrate preincubated for 2 mins followed by substrate addition and measured after 2 mins by Ellman's method. The note with it: read-out: IC50.
The subject of data set [4] is SH-SY5Y. The data set can be described thus: Neuroprotective activity against amyloid beta (1 to 42)-induced neurodegeneration in human SH-SY5Y cells assessed as cell viability at 5 uM after 48 hrs by MTT assay (reference value: 54.2%). The settings on record: read-out: Activity. In kind it is functional. Summed up:
(§2)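 SH-SY5Y neuroblastoma cells were exposed to Aβ1-42 (30 μM) for 48 h, with or without compound at 1 or 5 μM. Viability was measured by MTT assay against Aβ1-42-only and untreated controls. Data are mean ± SEM of three experiments, each run in triplicate.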

Data set [5] can be described thus: Neurotoxicity against human SH-SY5Y cells assessed as cell viability at 1 uM after 24 hrs by MTT assay relative to control. The note with it: read-out: Activity. In kind it is toxicity, cell-based. The gist of the method:
as §1

In data set [6] the test system is SH-SY5Y. The data set can be described thus: Neuroprotective activity against H2O2-induced oxidative stress in human SH-SY5Y cells assessed as cell viability at 5 uM after 24 hrs by MTT assay (reference value: 57.2%). The format is functional. The settings on record: read-out: Activity. Summed up:
(§3)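 SH-SY5Y cells were treated with H₂O₂ (300 μM) for 24 h, with compound (1 or 5 μM) co-treated. Viability was read by MTT and compared with H₂O₂-only and untreated controls. Data are mean ± SEM of three experiments, each run in triplicate.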

A short description of data set [7]: Neurotoxicity against human SH-SY5Y cells assessed as cell viability at 10 uM after 24 hrs by MTT assay relative to control. The format is toxicity, cell-based. The note with it: read-out: Activity. The gist of the method:
as §1

The test system of data set [8] is SH-SY5Y. The data set can be described thus: Neuroprotective activity against H2O2-induced oxidative stress in human SH-SY5Y cells assessed as cell viability at 1 uM after 24 hrs by MTT assay (reference value: 57.2%). In kind it is functional. The note with it: read-out: Activity. Summed up: as §3
Data set [9] is described as follows: Neurotoxicity against human SH-SY5Y cells assessed as cell viability at 2.5 uM after 24 hrs by MTT assay relative to control. The format is toxicity, cell-based. The settings on record: read-out: Activity. The gist of the method: as §1
Data set [10] concerns SH-SY5Y. In words: Neuroprotective activity against amyloid beta (1 to 42)-induced neurodegeneration in human SH-SY5Y cells assessed as cell viability at 1 uM after 48 hrs by MTT assay (reference value: 54.2%). In kind it is functional. The settings on record: read-out: Activity. The gist of the method:
as §2

Sequence of Acetylcholinesterase (O42275 whole entry): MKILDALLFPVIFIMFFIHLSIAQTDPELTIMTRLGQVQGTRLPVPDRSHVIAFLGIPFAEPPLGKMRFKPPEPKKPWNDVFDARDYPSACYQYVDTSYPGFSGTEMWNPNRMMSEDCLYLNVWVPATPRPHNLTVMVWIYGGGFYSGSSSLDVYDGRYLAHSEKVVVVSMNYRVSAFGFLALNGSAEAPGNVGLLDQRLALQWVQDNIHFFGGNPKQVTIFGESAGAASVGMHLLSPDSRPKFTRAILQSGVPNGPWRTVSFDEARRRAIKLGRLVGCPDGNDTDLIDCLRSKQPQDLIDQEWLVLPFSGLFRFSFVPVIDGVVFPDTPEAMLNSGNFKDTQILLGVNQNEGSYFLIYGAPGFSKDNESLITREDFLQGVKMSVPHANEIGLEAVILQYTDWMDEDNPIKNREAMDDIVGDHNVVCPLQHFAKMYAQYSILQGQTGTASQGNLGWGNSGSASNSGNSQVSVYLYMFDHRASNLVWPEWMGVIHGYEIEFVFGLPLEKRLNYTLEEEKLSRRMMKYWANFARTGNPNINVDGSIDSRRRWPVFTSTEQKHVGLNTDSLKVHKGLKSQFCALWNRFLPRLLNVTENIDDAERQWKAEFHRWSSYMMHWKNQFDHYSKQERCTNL
Sequence of Amyloid-beta precursor protein (Homo sapiens) (P05067 whole entry): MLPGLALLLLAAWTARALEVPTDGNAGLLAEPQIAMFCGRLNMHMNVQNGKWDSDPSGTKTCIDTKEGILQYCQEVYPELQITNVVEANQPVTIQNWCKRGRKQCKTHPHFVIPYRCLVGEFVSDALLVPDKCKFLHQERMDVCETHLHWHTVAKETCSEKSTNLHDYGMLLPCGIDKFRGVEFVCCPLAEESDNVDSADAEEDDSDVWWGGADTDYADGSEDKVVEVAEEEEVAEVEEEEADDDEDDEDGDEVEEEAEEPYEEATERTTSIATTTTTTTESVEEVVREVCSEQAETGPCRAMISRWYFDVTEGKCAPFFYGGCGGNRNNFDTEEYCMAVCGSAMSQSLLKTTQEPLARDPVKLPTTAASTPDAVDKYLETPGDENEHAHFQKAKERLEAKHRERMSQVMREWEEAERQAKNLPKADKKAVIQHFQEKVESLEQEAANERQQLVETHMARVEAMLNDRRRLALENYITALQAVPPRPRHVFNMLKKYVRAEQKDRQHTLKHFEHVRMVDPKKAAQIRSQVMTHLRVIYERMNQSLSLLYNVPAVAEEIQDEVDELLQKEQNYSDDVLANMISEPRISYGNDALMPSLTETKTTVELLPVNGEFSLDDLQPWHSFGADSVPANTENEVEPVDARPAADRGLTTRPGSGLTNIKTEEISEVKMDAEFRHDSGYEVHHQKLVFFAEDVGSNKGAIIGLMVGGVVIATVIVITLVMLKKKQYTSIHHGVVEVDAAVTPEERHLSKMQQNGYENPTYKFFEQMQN

As for `COC(=O)C1Cc2c([nH]c3ccccc23)C(C)N1C(=O)CCN1CCN(CCC(=O)N2C(C(=O)OC)Cc3c([nH]c4ccccc34)C2C)CC1` (stereo unspecified), the viability at 24 h, 5 µM in data set [1] is 102%. For the same compound, the figures for the viability at 1 µM with SH-SY5Y [2], with SH-SY5Y [8] and in the data set on SH-SY5Y [10] were 97.1%, 82.2% and 95.4%, respectively. This compound gave an inhibition in data set [3] of 65.6%. For the same compound, the IC50 on Acetylcholinesterase was 19.9 µM. Further, the viability at 5 µM is 85.4% in the data set with SH-SY5Y [4] and 76% with SH-SY5Y [6]. Further, the viability at 24 h, 1 µM in [5] is 103%. In addition, in [7], the viability at 24 h, 10 µM came to 90.9%. In addition, in data set [9], the viability at 24 h, 2.5 µM came to 99.9%.

The record behind these values is ChEMBL document CHEMBL4118286, “Design, synthesis and evaluation of novel bivalent β-carboline derivatives as multifunctional agents for the treatment of Alzheimer's disease” (Bioorg Med Chem, 2018).
